Measurements published in PubChem BioAssay.
Inconclusive results are not listed.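 Rule for the calls, unless noted: active = viability at or below 27.92% in each of two runs, the all-compound median minus 4 SD; inconclusive = no clear call, values can overlap the other calls; inactive = the rest.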

Assays:
[1] = S. cerevisiae growth inhibition in permissive medium (OD615), pilot counter-assay for S. cerevisiae lifespan shortening project, permissive growth control (AID 705;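 active = growth inhibition above 25% in both replicates, a cutoff set 3 SD above the mean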); conditions: OD615, 24 h, at 10 µM, stronger effect = higher value
Procedure, shortened: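 Material: engineered DeaD yeast; Compound: one dose 10 µM, DMSO 0.25% final; Detection: absorbance (optical density) at 615 nm; Buffer or medium: permissive raffinose/galactose medium; Timing: 24 h exposure, 30 °C.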

[2] = S. cerevisiae growth inhibition in restrictive medium, OD615, pilot screen, restrictive growth control, yeast lifespan reduction project (AID 706;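 active = growth inhibition above a set limit, 3 SD over mean compound inhibition, in both replicates, cut at about 43% in these data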;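 note: modified DeaD lifespan yeast strain shifted to restrictive glucose medium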); conditions: OD615, 48 h, at 10 µM, stronger effect = higher value
Procedure, shortened: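 Buffer or medium: restrictive glucose medium (CSMM-D); test system: modified S. cerevisiae; doses: single dose of 10 µM compound final, 0.25% DMSO; schedule: 48 h compound exposure at 30 °C; detection: absorbance (optical density) measured at 615 nm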

[3] = doxorubicin toxicity protection in MRP-1 cells – H69AR cells, CellTiter-Glo, duplicate, MRP-1 activator project, pilot screen (AID 807;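 active = viability increase at or above a cutoff of the median across tested compounds plus 3 SD, cut at about 8.5% in these data, passing the limit was not always enough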;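 note: compound pretreatment 18-22 h then 72 h combined with doxorubicin; 0% = doxorubicin alone and 100% = vehicle without doxorubicin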); conditions: H69AR viability with doxorubicin, CellTiter-Glo luminescence; at 10 µM; stronger effect = higher value
[4] = viability of HCT116 without oncogenic beta-catenin – human colon tumor cells, pilot screen (AID 823;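 active = cell viability at or below a set limit in both duplicate runs, the limit being the all-compound median minus 4 SD, cut at about 23% in these data, passing the limit was not always enough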;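 note: 0% = wells killed by 20 µM Hyamine and 100% = untreated DMSO cell wells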); conditions: HCT116 beta-catenin knockout viability, CellTiter-Glo, 60 h; at 10 µM; stronger effect = lower value
[5] = viability of PTEN-null HCT116 cells – cell-based, HCT116 clonal line, CellTiter-Glo, pilot screen (AID 824); conditions: HCT116 PTEN-deleted viability, 60 h, at 10 µM, stronger effect = lower value;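 note: 0% = 20 µM Hyamine control and 100% = vehicle cell control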
[6] = RAM pathway blockade in budding yeast – dse1pr::URA3 reporter, 5-FOA selection, pilot screen (AID 869;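 active = inhibition over a set limit, the all-compound mean plus 3 SD, in both replicate runs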;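 note: 0% = DMSO wells with no growth and 100% = 10 µM 1-NA-PP1 with full growth; RAM network block rescues cells from 5-FOA so hits raise OD615 growth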); conditions: S. cerevisiae dse1pr::URA3 5-FOA growth, OD615, 2 d; at 10 µM; stronger effect = higher value; strain carries analog-sensitive mutant Cbk1 kinase
[7] = RAM signaling pathway blockade in yeast – S. cerevisiae, Pdr1DBD-CYC8 efflux-inhibited sensitized strain, primary screen (AID 1298;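 active = RAM network inhibition above 8.4% in each of two replicates, 3 SD over the compound average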;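 note: 0% = DMSO untreated cells without growth and 100% = 10 µM 1-NA-PP1 full growth; higher means more yeast growth rescued from 5-FOA killing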); conditions: S. cerevisiae cbk1-as DSE1-URA3 strain, 5-FOA growth OD615, 2 d; at 50 µM; stronger effect = higher value

CCOC(=O)C(C)Sc1nnc(Cn2c(=O)sc3ccccc32)n1-c1ccccc1 (stereo not given)
inactive: growth inhibition [1] 2.42% | growth inhibition [2] -4.57% | viability increase [3] -0.22% | viability [4] 95.6% | viability [5] 92.6% | inhibition [6] 1.81% | RAM network inhibition [7] 0.1%

Cc1cccc(NC(=O)C2CCN(S(=O)(=O)c3cccc4cccnc34)CC2)c1
inactive: growth inhibition [1] 3.19% | growth inhibition [2] 11.8% | viability increase [3] -1.52% | viability [4] 88.2% | viability [5] 81.8% | inhibition [6] 3.88% | RAM network inhibition [7] 2.49%

C=CCn1c(NC(C)c2cc(Cl)ccc2O)nc2ccccc21 (stereo not given)
inactive: growth inhibition [1] -8.04% | growth inhibition [2] -0.215% | viability increase [3] -0.96% | viability [4] 68.6% | viability [5] 65.1% | inhibition [6] 0.29% | RAM network inhibition [7] -1.03%

c1ccc(-c2cnc(-c3cccnc3)o2)cc1
inactive: growth inhibition [1] 0.08% | growth inhibition [2] 7.29% | viability increase [3] -4.72% | viability [4] 95.5% | viability [5] 94.4% | inhibition [6] 2.12% | RAM network inhibition [7] 1.68%

Cc1cc(Nc2ccc3c(c2)OCCO3)n2nc(C)nc2n1
inactive: growth inhibition [1] -5.2% | growth inhibition [2] 11.4% | viability increase [3] -2.09% | viability [4] 106% | viability [5] 102% | inhibition [6] 2.84% | RAM network inhibition [7] 1.45%

CCOC(=O)Cn1c(CN2CCc3ccccc3C2)nc2c1c(=O)n(C)c(=O)n2C
inactive: growth inhibition [1] -7.72% | growth inhibition [2] 1.89% | viability increase [3] -0.76% | viability [4] 84.5% | viability [5] 86.1% | inhibition [6] -0.39% | RAM network inhibition [7] 4.64%

CCN1CCCC1CNC(=O)C1c2ccccc2C(=O)N(CCOC)C1c1ccc(F)cc1 (stereo not given)
inactive: growth inhibition [1] -3.19% | growth inhibition [2] -18.9% | viability increase [3] -1.76% | viability [4] 95.6% | viability [5] 98.1% | inhibition [6] 1.17% | RAM network inhibition [7] 7.82%

CCN(CC)CC(=O)Nc1cc(C)c2c(=O)oc3ccccc3c2n1
inactive: growth inhibition [1] -15.1% | growth inhibition [2] -19.2% | viability increase [3] -3.1% | viability [4] 96.1% | viability [5] 91.6% | inhibition [6] 1.04% | RAM network inhibition [7] 6.81%

Cc1ccc(C(=O)CC2(O)C(=O)N(C)c3ccccc32)o1 (stereo not given)
inactive: growth inhibition [1] -7.12% | growth inhibition [2] -13.5% | viability increase [3] -2.33% | viability [4] 99.3% | viability [5] 96.2% | inhibition [6] 0.645% | RAM network inhibition [7] 1.32%

COc1cccc(N2C(=O)Nc3ccccc3C2(O)C(=O)NCc2ccc3c(c2)OCO3)c1 (stereo not given)
inactive: growth inhibition [1] -11.5% | growth inhibition [2] -8.59% | viability increase [3] -0.4% | viability [4] 95.9% | viability [5] 99.7% | inhibition [6] 0.51% | RAM network inhibition [7] 9.22%

O=C(CSc1cn(CCNC(=O)c2ccccc2)c2ccccc12)NCc1ccco1
inactive: growth inhibition [1] -4.76% | growth inhibition [2] -10.4% | viability increase [3] -5.29% | viability [4] 84.1% | viability [5] 84.3% | inhibition [6] 0.64% | RAM network inhibition [7] 5.98%

CC1=C(C(=O)OCc2ccccc2)C(c2ccco2)C2=C(CC(C)(C)CC2=O)N1 (stereo not given)
inactive: growth inhibition [1] -13.1% | growth inhibition [2] -7.33% | viability increase [3] -6.3% | viability [4] 71.9% | viability [5] 67.5% | inhibition [6] 2.4% | RAM network inhibition [7] 1.23%

CCNCCNC(=O)c1c(O)c2cccc3c2n(c1=O)CCC3
inactive: growth inhibition [1] -22.8% | growth inhibition [2] -19% | viability increase [3] -3.02% | viability [4] 82.6% | viability [5] 93.7% | inhibition [6] 0.7% | RAM network inhibition [7] 0.57%

O=C(CSc1cn(CCNC(=O)c2cccs2)c2ccccc12)NCC1CCCO1 (stereo not given)
inactive: growth inhibition [1] -13.8% | growth inhibition [2] -23.4% | viability increase [3] 0.16% | viability [4] 96.2% | viability [5] 96.1% | inhibition [6] 1.61% | RAM network inhibition [7] 1.6%

O=C(Nc1ccccc1C(=O)N1CCN(Cc2ccccc2)CC1)c1ccccn1
inactive: growth inhibition [1] -4.94% | growth inhibition [2] -10.1% | viability increase [3] -2.39% | viability [4] 93.3% | viability [5] 96.2% | inhibition [6] -0.045% | RAM network inhibition [7] 6.33%
